# Calls of active or inactive are those of the source. The rule behind the calls is not given here.
# Assays:
# BT-474 = test: Cytotoxicity against human BT-474 cells; assay type: functional
# Procedure, shortened: (§1)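 BT-474 breast cancer cells and nontumorigenic HMECs treated 48 h with concentrations up to 30 μM. CC50 derived from concentration–response viability plots. Values >30 μM assigned when viability fell by less than 50% of vehicle at 30 μM. Mean ± SEM, n ≥ 3.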
# HMEC = test: (§2) Cytotoxicity against HMECs; assay type: toxicity, cell-based; conditions: human, hmec; procedure, shortened: as §1
# [1] = Aqueous kinetic solubility of the compound in PBS at pH 7.4 at 250 uM incubated for 24 hrs by UPLC/MS analysis; assay type: physicochemical; conditions: read-out: Kinetic_solubility
# Procedure, shortened: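 Kinetic solubility measured in phosphate-buffered saline, pH 7.4. Mean of at least two independent experiments, each run in two technical replicates.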
# [2] = Metabolic stability in mouse liver microsomes assessed as half life preincubated for 15 mins followed by NADPH addition and measured after 1 to 2 hrs by LC-MS/MS analysis; assay type: ADME, Microsome; conditions: liver microsomes, time 75-135 min
# Procedure, shortened: (§3)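 Microsomal stability assessed in mouse, human, rat or dog liver microsomes with NADPH cofactor. Half-life and percent parent remaining at 60 and 120 min reported. Mean of at least two independent experiments, each in two technical replicates.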
# [3] = Metabolic stability in mouse liver microsomes assessed as parent compound remaining preincubated for 15 mins followed by NADPH addition and measured after 1 hr by LC-MS/MS analysis; assay type: ADME, Microsome; conditions: time 75 min, read-out: Stability; procedure, shortened: as §3
# [4] = Metabolic stability in mouse liver microsomes assessed as parent compound remaining preincubated for 15 mins followed by NADPH addition and measured after 2 hrs by LC-MS/MS analysis; assay type: ADME, Microsome; conditions: time 135 min, read-out: Stability; procedure, shortened: as §3
# [5] = Metabolic stability in human liver microsomes assessed as half life preincubated for 15 mins followed by NADPH addition and measured after 1 to 2 hrs by LC-MS/MS analysis; assay type: ADME, Microsome; conditions: liver microsomes, time 75-135 min; procedure, shortened: as §3
# [6] = Metabolic stability in human liver microsomes assessed as parent compound remaining preincubated for 15 mins followed by NADPH addition and measured after 1 hr by LC-MS/MS analysis; assay type: ADME, Microsome; conditions: time 75 min, read-out: Stability; procedure, shortened: as §3
# [7] = Metabolic stability in human liver microsomes assessed as parent compound remaining preincubated for 15 mins followed by NADPH addition and measured after 2 hrs by LC-MS/MS analysis; assay type: ADME, Microsome; conditions: time 135 min, read-out: Stability; procedure, shortened: as §3
# [8] = Metabolic stability in mouse liver microsomes assessed as half life preincubated for 15 mins followed by UDPGA addition and measured after 2 hrs by LC-MS/MS analysis; assay type: ADME, Microsome; conditions: time 135 min
# Procedure, shortened: (§4)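 Mouse and human liver microsomes incubated with UDPGA cofactor. Half-life and percent parent remaining at 120 min reported. Mean of at least two independent experiments, each in two technical replicates.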
# [9] = Metabolic stability in human liver microsomes assessed as parent compound remaining preincubated for 15 mins followed by UDPGA addition and measured after 2 hrs by LC-MS/MS analysis; assay type: ADME, Microsome; conditions: time 135 min, read-out: Stability; procedure, shortened: as §4
# [10] = Metabolic stability in rat liver microsomes assessed as half life preincubated for 15 mins followed by NADPH addition and measured after 1 to 2 hrs by LC-MS/MS analysis; assay type: ADME, Microsome; conditions: time 75-135 min; procedure, shortened: as §3
# [11] = Metabolic stability in dog liver microsomes assessed as half life preincubated for 15 mins followed by NADPH addition and measured after 1 to 2 hrs by LC-MS/MS analysis; assay type: ADME, Canis lupus familiaris, Microsome; conditions: time 75-135 min; procedure, shortened: as §3
# [12] = Metabolic stability in rat liver microsomes assessed as parent compound remaining preincubated for 15 mins followed by NADPH addition and measured after 1 to 2 hrs by LC-MS/MS analysis; assay type: ADME, Microsome; conditions: time 75-135 min; procedure, shortened: as §3
# [13] = Metabolic stability in dog liver microsomes assessed as parent compound remaining preincubated for 15 mins followed by NADPH addition and measured after 1 to 2 hrs by LC-MS/MS analysis; assay type: ADME, Canis lupus familiaris, Microsome; conditions: time 75-135 min; procedure, shortened: as §3
# [14] = Metabolic stability in mouse liver microsomes assessed as half-life preincubated for 15 mins followed by UDPGA addition and measured after 2 hrs by LC-MS/MS analysis
# [15] = as §2; assay type: toxicity, cell-based, HMEC; conditions: human, HMEC cells; procedure, shortened: as §1
# MDA-MB-231 = test: Cytotoxicity against human MDA-MB-231 cells; assay type: functional
# Procedure, shortened: (§5)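 Human cancer lines (A375, MDA-MB-231, OMM-1, UPMM-2, CAPAN-2, HepG2, HT-29, HCT116) treated up to 30 μM. CC50 derived from concentration–response viability plots. Mean ± SEM, n ≥ 6. Two-tailed unpaired t test used between compounds.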
# A-375 = test: Cytotoxicity against human A-375 cells; assay type: functional; procedure, shortened: as §5
# [16] = Cytotoxicity against human OMM-1 cells; assay type: functional; procedure, shortened: as §5
# [17] = Cytotoxicity against human UPMM-2 cells; assay type: functional; procedure, shortened: as §5
# Capan-2 = test: Cytotoxicity against human Capan-2 cells; assay type: functional; procedure, shortened: as §5
# HepG2 = test: Cytotoxicity against human HepG2 cells; assay type: functional; procedure, shortened: as §5
# HT-29 = test: Cytotoxicity against human HT-29 cells; assay type: functional; procedure, shortened: as §5
# HCT-116 = test: Cytotoxicity against human HCT-116 cells; assay type: functional; procedure, shortened: as §5
# [18] = Inhibition of REV-ERBbeta (unknown origin) transcription expressed in HEK293 cells incubated for 24 hrs by gaussia luciferase based assay; assay type: cell-based; conditions: Homo sapiens, HEK293, 24 h
# Procedure, shortened: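 HEK-293 cells cotransfected with REV-ERBβ and a luciferase reporter driven by two repeats of a REV-ERB response element (RevRE) consensus, then treated across a concentration range. Luciferase activity is expressed as fold of DMSO vehicle, mean ± SEM, n = 6, and EC50 is taken from the concentration-response curve. A parallel reporter carrying a mutated RevRE served as a specificity control.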
# A375 (human) [19] = test: Inhibition of autophagy in human A375 cells expressing EGFP-LC3B assessed as increase in LC3-II protein level at 2.5 uM after 24 hrs by immunoblotting analysis
# A375 (human) [20] = test: Inhibition of autophagy in human A375 cells expressing EGFP-LC3B assessed as accumulation of autophagosome after 24 hrs by Hoechst 33342 staining based fluorescent microscopy analysis; conditions: dose 1.25-5 µM
"solubility kinetic at 24 h, 250 µM [1] [µM]",remaining at 1 h [3] [%],remaining at 2 h [4] [%],half-life [5] [h],remaining at 1 h [6] [%],remaining at 2 h [7] [%],half-life [8] [h],remaining at 2 h [9] [%],t1/2 at 2 h [14] [h],Compound,CC50 (BT-474) [µM],also measured
245,82,74,> 2,75,54,> 2,95,> 2,Fc1ccc(C2(NCc3cc(CC4CCNCC4)ccc3F)CCCC2)cc1,2.29,CC50 (HMEC): 17.2 µM; half-life [2]: > 2 h; half-life ([10]; liver microsomes): > 1 h; half-life ([11]; liver microsomes): > 1 h; Stability [12]: 75%; Stability [13]: 83%
235,66,39,> 2,79,50,> 2,> 95,> 2,CN1CCC(Cc2cccc(CNC3(c4ccc(F)cc4)CCCC3)c2)CC1,5.93,CC50 [15]: > 30 µM; t1/2 ([10]; microsomes): 0.733 h; t1/2 ([11]; microsomes): 0.933 h; CC50 (MDA-MB-231): 7.42 µM; CC50 (A-375): 5.67 µM; CC50 [16]: 2.28 µM; CC50 [17]: 1.91 µM; CC50 (Capan-2): > 30 µM; CC50 (HepG2): 2.8 µM; CC50 (HT-29): 18.9 µM; CC50 (HCT-116): 13.5 µM; EC50 [18]: 3.78 µM; inhibition (A375 (human) [19]): Active; inhibition (A375 (human) [20]): Dose-Dependent Effect

# Source: ChEMBL document CHEMBL5344432, “Identification of a Dual Autophagy and REV-ERB Inhibitor with in Vivo Anticancer Efficacy” (J Med Chem, 2024)
